Assay results as given in ChEMBL document CHEMBL1131242, “6beta-Acetoxynortropane: a potent muscarinic agonist with apparent selectivity toward M2-receptors” (J Med Chem, 1998).

How the values were obtained:
[1] = biological target: T1, Muscarinic acetylcholine receptor M1 (Rattus norvegicus, UniProt P08482); experiment: Inhibition of binding of [3H]oxotremorine M to Muscarinic acetylcholine receptor M1 in rat cerebral cortical membranes; format: cell membranes, Membrane
T1 sequence (P08482 whole entry): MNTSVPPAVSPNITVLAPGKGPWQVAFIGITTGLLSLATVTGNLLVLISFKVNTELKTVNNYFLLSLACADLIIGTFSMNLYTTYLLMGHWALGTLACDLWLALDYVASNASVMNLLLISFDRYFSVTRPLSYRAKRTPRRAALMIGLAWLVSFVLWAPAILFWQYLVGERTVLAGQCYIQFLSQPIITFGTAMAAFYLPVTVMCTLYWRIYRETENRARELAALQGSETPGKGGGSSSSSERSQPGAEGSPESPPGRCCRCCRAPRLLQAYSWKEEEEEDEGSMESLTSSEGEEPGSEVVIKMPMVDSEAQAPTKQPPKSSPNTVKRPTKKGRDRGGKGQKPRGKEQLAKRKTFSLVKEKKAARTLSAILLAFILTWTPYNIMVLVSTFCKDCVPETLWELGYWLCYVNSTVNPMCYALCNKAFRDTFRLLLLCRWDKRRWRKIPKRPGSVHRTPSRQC
How it was run: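 Agonist radioligand assay: rat cortical membranes with 2 nM [3H]oxotremorine M in 25 mM sodium phosphate pH 7.4 with 5 mM MgCl2, 2 h at 25 °C, in triplicate. Nonspecific binding used 5 µM atropine. Filtration followed by scintillation counting.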

[2] = biological target: T1, Muscarinic acetylcholine receptor M1; experiment: Inhibition of binding of [3H]quinuclidinyl benzilate to Muscarinic acetylcholine receptor M1 in rat cerebral cortical membranes; format: cell membranes, Membrane
How it was run: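 Rat cerebral cortex membranes were homogenised in 50 mM Tris-HCl pH 7.4 and diluted in HEPES binding buffer. They were incubated with 0.2 nM [3H]quinuclidinyl benzilate in 20 mM HEPES pH 7.4 with 10 mM MgCl2 and 100 mM NaCl for 30 min at 37 °C, in triplicate. Nonspecific binding used 1 µM atropine. Filtration was followed by scintillation counting.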

[3] = biological target: T1, Muscarinic acetylcholine receptor M1
[4] = biological target: T1, Muscarinic acetylcholine receptor M1; experiment: Affinity versus [3H]oxotremorine M (agonist) binding to Muscarinic acetylcholine receptor M1 in Rat Cerebral Cortical Membranes, (Kd=[…])
[5] = biological target: T2, Muscarinic acetylcholine receptor M3 (Homo sapiens, UniProt P20309); experiment: Inhibition of binding of [3H]quinuclidinyl benzilate to muscarinic receptors in membranes of CHO cells transfected with Muscarinic acetylcholine receptor M3; format: cell membranes
Target sequence in this assay (P20309 whole entry): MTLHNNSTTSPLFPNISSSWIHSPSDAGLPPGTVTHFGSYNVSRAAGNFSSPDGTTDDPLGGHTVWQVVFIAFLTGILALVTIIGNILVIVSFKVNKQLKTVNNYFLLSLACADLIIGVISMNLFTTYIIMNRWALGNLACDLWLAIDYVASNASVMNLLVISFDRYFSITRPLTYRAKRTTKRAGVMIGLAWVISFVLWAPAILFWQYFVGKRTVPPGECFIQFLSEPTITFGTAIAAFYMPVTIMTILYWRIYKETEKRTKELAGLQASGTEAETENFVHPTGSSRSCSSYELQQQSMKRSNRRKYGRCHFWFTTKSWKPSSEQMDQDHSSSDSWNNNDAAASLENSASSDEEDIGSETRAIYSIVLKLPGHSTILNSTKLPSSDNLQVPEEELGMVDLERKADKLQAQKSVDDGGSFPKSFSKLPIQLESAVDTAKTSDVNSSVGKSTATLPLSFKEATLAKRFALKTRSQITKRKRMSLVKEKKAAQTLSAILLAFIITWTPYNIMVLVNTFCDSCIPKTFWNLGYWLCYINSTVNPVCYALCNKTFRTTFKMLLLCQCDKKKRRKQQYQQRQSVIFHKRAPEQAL

[6] = biological target: T3, Muscarinic acetylcholine receptor M2 (Homo sapiens, UniProt P08172); experiment: Inhibitory activity against [3H]quinuclidinyl Benzilate binding to Muscarinic acetylcholine receptor M2 in the absence of GTP
T3 sequence (P08172 whole entry): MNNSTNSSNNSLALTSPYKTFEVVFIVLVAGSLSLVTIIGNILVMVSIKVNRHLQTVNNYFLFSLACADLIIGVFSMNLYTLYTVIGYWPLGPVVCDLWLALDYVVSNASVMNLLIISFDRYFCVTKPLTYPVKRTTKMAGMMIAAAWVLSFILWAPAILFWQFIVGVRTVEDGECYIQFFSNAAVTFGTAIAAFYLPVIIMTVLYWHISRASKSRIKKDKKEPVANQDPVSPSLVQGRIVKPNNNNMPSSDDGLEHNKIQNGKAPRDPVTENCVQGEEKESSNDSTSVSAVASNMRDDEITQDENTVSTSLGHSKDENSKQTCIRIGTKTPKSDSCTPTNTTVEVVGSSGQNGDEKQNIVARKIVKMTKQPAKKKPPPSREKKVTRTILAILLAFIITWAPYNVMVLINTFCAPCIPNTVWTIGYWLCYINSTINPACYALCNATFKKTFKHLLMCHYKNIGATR
How it was run: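 Membranes from CHO cells expressing human M2 receptor. Competition against 0.1 nM [3H]quinuclidinyl benzilate in 25 mM sodium phosphate pH 7.4, 5 mM MgCl2, without or with 10 μM GTP; 30 min at 37 °C, triplicate. Nonspecific binding with 1 μM atropine. Filtration, scintillation counting.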

[7] = biological target: T3, Muscarinic acetylcholine receptor M2; experiment: Inhibition of binding of [3H]quinuclidinyl benzilate to muscarinic receptors in membranes of CHO cells transfected with Muscarinic acetylcholine receptor M2; format: cell membranes
[8] = biological target: T4, Muscarinic acetylcholine receptor M4 (Homo sapiens, UniProt P08173); experiment: Inhibition of binding of [3H]quinuclidinyl benzilate to muscarinic receptors in membranes of CHO cells transfected with Muscarinic acetylcholine receptor M4; format: cell membranes
T4 sequence (P08173 whole entry): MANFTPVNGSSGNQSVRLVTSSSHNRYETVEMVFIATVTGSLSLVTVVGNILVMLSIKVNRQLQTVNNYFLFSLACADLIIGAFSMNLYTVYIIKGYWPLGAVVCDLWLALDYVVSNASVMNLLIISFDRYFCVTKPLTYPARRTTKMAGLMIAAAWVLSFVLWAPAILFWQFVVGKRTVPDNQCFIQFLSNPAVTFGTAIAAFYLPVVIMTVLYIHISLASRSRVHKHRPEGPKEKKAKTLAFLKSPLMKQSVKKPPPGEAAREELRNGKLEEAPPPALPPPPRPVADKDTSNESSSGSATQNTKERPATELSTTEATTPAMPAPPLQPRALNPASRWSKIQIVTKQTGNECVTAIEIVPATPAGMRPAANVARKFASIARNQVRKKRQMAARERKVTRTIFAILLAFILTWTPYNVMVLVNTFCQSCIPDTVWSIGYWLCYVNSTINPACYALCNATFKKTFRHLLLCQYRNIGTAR

[9] = biological target: Muscarinic acetylcholine receptor M2 (Homo sapiens) (UniProt P08172); experiment: Inhibition of binding of [3H]quinuclidinyl benzilate to Muscarinic acetylcholine receptor M2 in membranes of transfected CHO cells
[10] = biological target: Muscarinic acetylcholine receptor M2 (Homo sapiens) (UniProt P08172); experiment: Inhibition of binding of 0.1 nM [3H]quinuclidinyl benzilate to Muscarinic acetylcholine receptor M2 in membranes of transfected CHO cells in the absence of GTP
[11] = biological target: Muscarinic acetylcholine receptor M2 (Homo sapiens) (UniProt P08172); experiment: Inhibition of binding of 0.1 nM [3H]quinuclidinyl benzilate to Muscarinic acetylcholine receptor M2 in membranes of transfected CHO cells in the presence of 10 uM GTP
[12] = biological target: T2, Muscarinic acetylcholine receptor M3; experiment: Inhibitory activity against stimulation of [3H]inositol monophosphate accumulation in [3H]inositol-labelled CHO transfected cells mediated by Muscarinic acetylcholine receptor M3
Target sequence in this assay (P20309 whole entry, looked up): as the sequence (P20309 whole entry) above

Work on CC(=O)OC1CC2CCCC1N2 (configuration not stated) yielded a Ki [1] of 0.0056 µM, a Ki [2] of 21 µM and a Ki [3] of 22 µM. The Ki [4] was 0.0056 µM, the Ki [5] was 0.68 µM and the IC50 [6] was 0.017 µM. The Ki [7] was 0.0026 µM, the Ki [8] was 0.033 µM and the Ki [9] was 0.0026 µM. It also gave an IC50 [10] of 0.017 µM, an IC50 [11] of 0.12 µM and an EC50 [12] of 0.0036 µM.
